Experimental data reported in ChEMBL document CHEMBL3785069, “Tumour-specific cytotoxicity and structure-activity relationships of novel 1-[3-(2-methoxyethylthio)propionyl]-3,5-bis(benzylidene)-4-piperidones” (Bioorg Med Chem, 2016).
Calls of active or inactive are those of the source. No cut-off for these calls is given here.

How the values were obtained:
[1] = system: HSC-2; experiment: Induction of apoptosis in human HSC2 cells assessed as PARP1 cleavage after 24 hrs by SDS-PAGE method; assay type: functional, cell-based
In short: (§1)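 HSC-2 cells grown in 6-well plates for 24 h, then exposed to 0.1, 0.2, 0.3 and 0.4 µM for 24 h. Cells scraped into lysis buffer and run on 8% SDS-PAGE, then transferred to PVDF. Cleaved PARP (Asp214) detected with a human-specific antibody on X-ray film.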

[2] = Cytotoxicity against human Molt4/C8 cells after 72 hrs by MTT assay; assay type: functional, cell-based; settings: MOLT-4, 72 h
In short: (§2)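 Leukemic cells exposed to a concentration series of each compound in RPMI 1640 medium at 37 °C, 72 h for Molt4/C8 and CEM, 48 h for L1210.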

[3] = system: CCRF-CEM; experiment: Cytotoxicity against human CEM cells after 72 hrs by MTT assay; assay type: functional, cell-based; in short: as §2
[4] = system: L1210; experiment: Cytotoxicity against mouse L1210 cells after 48 hrs by MTT assay; assay type: functional, cell-based; settings: L1210, 48 h; in short: as §2
[5] = Cytotoxicity against human HSC2 cells after 48 hrs by MTT assay; assay type: functional; settings: HSC-2, 48 h
In short: (§3)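 Oral carcinoma (HSC-2, HSC-3, HSC-4) and nonmalignant HGF and HPLF cells incubated with graded compound concentrations at 37 °C for 48 h in DMEM plus 10% heat-inactivated FBS. Viability read by MTT. CC50 from duplicate runs, differing by under 10% at each concentration.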

[6] = Cytotoxicity against human HSC3 cells after 48 hrs by MTT assay; assay type: functional; settings: HSC-3, 48 h; in short: as §3
[7] = Cytotoxicity against human HSC4 cells after 48 hrs by MTT assay; assay type: functional; settings: HSC-4, 48 h; in short: as §3
[8] = Cytotoxicity against human HGF cells after 48 hrs by MTT assay; assay type: cell-based; in short: as §3
[9] = Cytotoxicity against human HPLF cells after 48 hrs by MTT assay; assay type: cell-based; in short: as §3
[10] = system: HSC-2; experiment: Potency index, ratio of CC50 for mephalan to CC50 for test compound against human HSC2 cells; assay type: functional
[11] = system: HSC-3; experiment: Potency index, ratio of CC50 for mephalan to CC50 for test compound against human HSC3 cells; assay type: functional
[12] = system: HSC-4; experiment: Potency index, ratio of CC50 for mephalan to CC50 for test compound against human HSC4 cells; assay type: functional
[13] = system: HSC-2; experiment: Induction of apoptosis in human HSC2 cells assessed as cell death after 24 hrs by Annexin-V-FITC/PI-based flow cytometric analysis; assay type: functional
In short: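 HSC-2 cells treated in RPMI for 24 h at 37 °C at 0.5, 1.0 and 2.0 µM. Early and late apoptotic fractions measured by flow cytometry after Annexin-V-FITC/propidium iodide staining.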

[14] = system: HSC-2; experiment: Selectivity index, ratio of average CC50 for human HGF and HPLF cells to CC50 for human HSC2 cells; settings: pooled result: one value given for 2 cell lines, strains, targets or settings
[15] = system: HSC-3; experiment: Selectivity index, ratio of average CC50 for human HGF and HPLF cells to CC50 for human HSC3 cells; settings: pooled result: one value given for 2 cell lines, strains, targets or settings
[16] = system: HSC-4; experiment: Selectivity index, ratio of average CC50 for human HGF and HPLF cells to CC50 for human HSC4 cells; settings: pooled result: one value given for 2 cell lines, strains, targets or settings
[17] = system: HSC-2; experiment: Induction of apoptosis in human HSC2 cells assessed as PARP1 cleavage at 0.4 uM after 24 hrs by SDS-PAGE method; assay type: functional, cell-based; in short: as §1

SMILES	Activity [1]	IC50 [2] [nM]	IC50 [3] [nM]	IC50 [4] [nM]	CC50 [5] [nM]	CC50 [6] [nM]	CC50 [7] [nM]	CC50 at 48 h [8] [nM]	CC50 at 48 h [9] [nM]	Ratio [10]	Ratio [11]	Ratio [12]	Activity [13]	Selectivity Index [14]	Selectivity Index [15]	Selectivity Index [16]	Activity [17]
COCCSCCC(=O)N1C/C(=C\c2ccc([N+](=O)[O-])cc2)C(=O)/C(=C/c2ccc([N+](=O)[O-])cc2)C1	Dose-dependent effect	1370	1290	2130	400	390	300	3520	2590	35	35	35	Dose-dependent effect	7.65	7.85	10.2	
COCCSCCC(=O)N1C/C(=C\c2ccccc2)C(=O)/C(=C/c2ccccc2)C1		1340	1230	3000	1300	1470	1220	9670	7580					6.64	5.87	7.07	
N[C@@H](Cc1ccc(N(CCCl)CCCl)cc1)C(=O)O [MELPHALAN]		3480	1740	5940	16700	9900	11100	78000	77100					4.65	7.84	6.99	
COCCOCCC(=O)N1C/C(=C\c2ccccc2)C(=O)/C(=C/c2ccccc2)C1		1840	1760	6240	1010	1320	1220	9240	8840					8.95	6.85	7.41	
COCCSCCC(=O)N1C/C(=C\c2ccc(C)cc2)C(=O)/C(=C/c2ccc(C)cc2)C1		2660	1950	4900	1450	1700	1200	10300	9170					6.72	5.73	8.12	
COCCSCCC(=O)N1C/C(=C\c2ccc(F)cc2)C(=O)/C(=C/c2ccc(F)cc2)C1		1720	1600	5850	760	1190	560	5270	4990					6.75	4.31	9.16	
COCC[S+](C)CCC(=O)N1C/C(=C\c2ccccc2)C(=O)/C(=C/c2ccccc2)C1.F[B-](F)(F)F (configuration not stated)		1340	1400	3450	1560	1430	1360	10100	6250					5.24	5.72	6.02	
COCC[S+]([O-])CCC(=O)N1C/C(=C\c2ccc(F)cc2)C(=O)/C(=C/c2ccc(F)cc2)C1 (configuration not stated)		1280	830	3330	690	1010	700	4830	4210					6.55	4.48	6.46	
COCCS(=O)(=O)CCC(=O)N1C/C(=C\c2ccc(F)cc2)C(=O)/C(=C/c2ccc(F)cc2)C1		1120	610	2450													
COCCSCCC(=O)N1C/C(=C\c2ccc(OC)cc2)C(=O)/C(=C/c2ccc(OC)cc2)C1		7080	6310	13200	1970	2270	1630	17200	15500					8.33	7.23	10.1	
COCCSCCC(=O)N1C/C(=C\c2ccc(Cl)cc2)C(=O)/C(=C/c2ccc(Cl)cc2)C1		1730	1240	3440	1090	1030	810	5240	5970					5.15	5.45	6.93	
COCCS(=O)(=O)CCC(=O)N1C/C(=C\c2ccccc2)C(=O)/C(=C/c2ccccc2)C1		1660	1140	2670	1460	1190	1300	9590	8430					6.17	7.57	6.93	
COCCSCCC(=O)N1C/C(=C\c2ccc(OC)c(OC)c2)C(=O)/C(=C/c2ccc(OC)c(OC)c2)C1		1810	1840	1570	400	1220	860	9830	8070					22.4	7.34	10.4	Active
COCC[S+]([O-])CCC(=O)N1C/C(=C\c2ccccc2)C(=O)/C(=C/c2ccccc2)C1 (configuration not stated)		1620	1290	4910	580	2100	1020	9090	9100					15.7	4.33	8.92	
